Target: T1, 5'-nucleotidase (Rattus norvegicus) (UniProt P21588)
T1 sequence (whole entry): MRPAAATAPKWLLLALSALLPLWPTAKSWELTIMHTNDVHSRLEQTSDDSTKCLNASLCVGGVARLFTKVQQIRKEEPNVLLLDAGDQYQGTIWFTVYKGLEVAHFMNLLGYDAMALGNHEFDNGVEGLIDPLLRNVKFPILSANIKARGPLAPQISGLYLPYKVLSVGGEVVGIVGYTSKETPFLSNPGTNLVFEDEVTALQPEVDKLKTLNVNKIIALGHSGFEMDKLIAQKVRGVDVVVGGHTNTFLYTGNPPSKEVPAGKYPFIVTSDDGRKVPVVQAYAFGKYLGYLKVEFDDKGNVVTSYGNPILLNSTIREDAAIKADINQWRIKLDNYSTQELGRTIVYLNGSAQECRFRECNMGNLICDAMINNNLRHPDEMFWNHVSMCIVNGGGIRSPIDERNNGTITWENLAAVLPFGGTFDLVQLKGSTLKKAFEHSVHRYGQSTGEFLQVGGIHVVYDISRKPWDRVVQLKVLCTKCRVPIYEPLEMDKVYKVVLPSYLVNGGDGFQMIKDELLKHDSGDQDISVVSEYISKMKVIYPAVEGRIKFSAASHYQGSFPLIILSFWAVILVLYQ
Assay: Activity at rat recombinant ecto-5'-nucleotidase expressed in baculovirus-infected insect Sf9 cells co-transfected with soluble glutathione-S-transferase assessed as compound dephosphorylation by capillary electrophoresis relative to AMP
Parameters: concentration or dose not given beside the values
Method in brief: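 Purified GST-rat ecto-5'-NT fusion protein (baculovirus/insect cells, glutathione-agarose purified). 500 μM nucleoside monophosphate in 10 mM Hepes pH 7.4, 2 mM MgCl2, 1 mM CaCl2; 37 °C, 20 min; stopped at 99 °C for 5 min. Nucleoside product quantified by capillary electrophoresis (borate pH 9.1, UV 232 nm). Dephosphorylation expressed relative to AMP (100%). Two experiments, triplicate injections.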

SMILES | Activity [%]
Nc1nc(SCCC2OCCO2)nc2c1ncn2[C@@H]1O[C@H](COP(=O)(O)O)[C@@H](O)[C@H]1O | 104
Nc1nc(SCc2ccccc2)nc2c1ncn2[C@@H]1O[C@H](COP(=O)(O)O)[C@@H](O)[C@H]1O | 0
Nc1nc(SC2CCCCC2)nc2c1ncn2[C@@H]1O[C@H](COP(=O)(O)O)[C@@H](O)[C@H]1O | 28
C=CCSc1nc(N)c2ncn([C@@H]3O[C@H](COP(=O)(O)O)[C@@H](O)[C@H]3O)c2n1 | 0
CCCCCCSc1nc(N)c2ncn([C@@H]3O[C@H](COP(=O)(O)O)[C@@H](O)[C@H]3O)c2n1 | 84
Nc1nc(SCCc2ccccc2)nc2c1ncn2[C@@H]1O[C@H](COP(=O)(O)O)[C@@H](O)[C@H]1O | 0
Nc1nc(SCCC2COCCO2)nc2c1ncn2[C@@H]1O[C@H](COP(=O)(O)O)[C@@H](O)[C@H]1O (some centres not stated) | 67
CCCSc1nc(N)c2ncn([C@@H]3O[C@H](COP(=O)(O)O)[C@@H](O)[C@H]3O)c2n1 | 47
Nc1nc(SCC2CCCCC2)nc2c1ncn2[C@@H]1O[C@H](COP(=O)(O)O)[C@@H](O)[C@H]1O | 71
Nc1nc(SCCC2CCCCC2)nc2c1ncn2[C@@H]1O[C@H](COP(=O)(O)O)[C@@H](O)[C@H]1O | 96
Nc1nc(SC2CCCC2)nc2c1ncn2[C@@H]1O[C@H](COP(=O)(O)O)[C@@H](O)[C@H]1O | 71
C#CCSc1nc(N)c2ncn([C@@H]3O[C@H](COP(=O)(O)O)[C@@H](O)[C@H]3O)c2n1 | 0
